The test system of one assay is frog. As to the kind of experiment: Potency in the frog (Rana pipiens) skin bioassay relative to alpha-MSH. The class given is functional. Put shortly:
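In vitro Rana pipiens skin bioassay scoring melanosome dispersion as skin darkening. Solutions were made by serial dilution from a 10⁻⁴ M stock. Responses are the mean ± SE of 6 or more skins. Potency was calculated along the linear portion of the dose-response curve and standardized to α-MSH = 1.00.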

The next assay relates to lizara. The experiment in a line: Potency in the lizard (Anolis carolinensis) skin bioassay relative to alpha-MSH. In kind it is functional. The essentials: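 In vitro Anolis carolinensis skin bioassay scoring melanosome dispersion as skin darkening. Solutions were made by serial dilution from a 10⁻⁴ M stock. Potency was calculated along the linear portion of the dose-response curve and standardized to α-MSH = 1.00.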

Potency data for 5 compounds are collected here from ChEMBL document CHEMBL1122990, “Cyclic melanotropins. 9. 7-D-Phenylalanine analogues of the active-site sequence” (J Med Chem, 1985).

Turning to `CC(=O)N[C@H]1CSSC[C@@H](C(=O)N[C@@H](CCCCN)C(N)=O)NC(=O)[C@H](Cc2c[nH]c3ccccc23)NC(=O)[C@H](CCCN=C(N)N)NC(=O)[C@@H](Cc2ccccc2)NC(=O)[C@H](Cc2c[nH]cn2)NC(=O)[C@H](CCC(=O)O)NC1=O`, the Potency worked out at 2.5 in the assay on frog and 3 in the assay on lizara.

Take `CC(=O)N[C@H]1CSSC[C@@H](C(=O)N[C@@H](CCCCN)C(N)=O)NC(=O)[C@H](Cc2c[nH]c3ccccc23)NC(=O)[C@H](CCCN=C(N)N)NC(=O)[C@H](Cc2ccccc2)NC(=O)[C@H](Cc2c[nH]cn2)NC(=O)[C@H](CCC(=O)O)NC1=O`: the Potency in the assay on frog came out at 0.16; with lizara, 0.07.

`CC(=O)N[C@H]1CSSC[C@@H](C(N)=O)NC(=O)[C@H](Cc2c[nH]c3ccccc23)NC(=O)[C@H](CCCN=C(N)N)NC(=O)[C@H](Cc2ccccc2)NC(=O)[C@H](Cc2c[nH]cn2)NC(=O)[C@H](CCC(=O)O)NC1=O`: the Potency came out at 0.06 with frog and 0.003 in the assay on lizara.

Consider `CC(=O)N[C@@H](CO)C(=O)N[C@@H](Cc1ccc(O)cc1)C(=O)N[C@@H](CO)C(=O)N[C@H]1CSSC[C@@H](C(=O)N[C@@H](CCCCN)C(=O)N2CCC[C@H]2C(=O)N[C@H](C(N)=O)C(C)C)NC(=O)[C@H](Cc2c[nH]c3ccccc23)NC(=O)[C@@H](CCCN=C(N)N)NC(=O)[C@H](Cc2ccccc2)NC(=O)[C@@H](Cc2c[nH]cn2)NC(=O)[C@H](CCC(=O)O)NC1=O`, for which the Potency in the assay with frog stood at 10; in the assay with lizara, 2.

In the case of `CC(=O)N[C@H]1CSSC[C@@H](C(N)=O)NC(=O)[C@H](Cc2c[nH]c3ccccc23)NC(=O)[C@H](CCCN=C(N)N)NC(=O)[C@@H](Cc2ccccc2)NC(=O)[C@H](Cc2c[nH]cn2)NC(=O)[C@H](CCC(=O)O)NC1=O`, the Potency was determined as 0.75 in the assay on frog and 0.5 in the assay on lizara.
